Source: PubChem BioAssay
Only a selection was taken, and hits are over-represented in it overall.
Hsp70 activator – switches on Hsp70 transcription. HeLa Hsp70 promoter luciferase reporter, luminescence; scaled: vehicle 0, proteasome-inhibitor control 100%. activation, % at 10 µM. 0.04% of 200,000 active. AID 1203;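 active = activation above the mean across all tested compounds plus 3 SD, cutoff set per campaign, cut at about 5.5% in these data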
HSF1 inhib – HSF1 inhibition. NIH3T3-HGL HSE-luciferase, MG132-induced, luminescence 8 h; active compounds read low. activity change, negative = inhibition, % at 7.5 µM (by protocol). 0.77% of 300,000 active;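 active = more than half of replicate wells show activity change below -50%, luminescence cut by over half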;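 also: luciferase reports HSF-1 transcriptional activity via heat shock element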
HSF1 activator – increases HSF-1 driven luciferase reporter signal; NIH3T3-HGL HSF-1 luciferase reporter, MG132, 8 h; 100% = twice DMSO control signal; activation, % at 9 µM; 1.7% of 300,000 active;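 active = mean replicate activation of at least 50% with a set share of replicates each reaching 50%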
T cruzi repl – T. cruzi replication inhibition. T. cruzi beta-gal in NIH3T3, luminescence, 90 h. 1.4% of 300,000 active. AID 1885. inhibition, % (test concentration not listed);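 active = mean inhibition across valid replicates above about 55%, limit read from the data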;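 also: signal also drops with host cell toxicity which is not excluded here; higher percent means less beta-gal luminescence so fewer parasites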
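Assay system: NIH/3T3 fibroblasts plus reporter T. cruzi. Amount: NIH/3T3 cells, 5,000 per well. Buffer or medium: DMEM, 2% fetal bovine serum. Doses: compound pinned at 50 nL/well, DMSO. Schedule: ≥90 h infection period, 3 h prior cell attachment. Signal: luminescent β-galactosidase signal after 60 min lysis. Read-out: parasite load inhibition, %.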
Lmaj promast – Leishmania major promastigote growth inhibition. Leishmania major promastigotes, resazurin fluorescence viability. inhibition, % at 10 µM. 9% of 200,000 active; in the data active = inhibition above about 50%;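 also: promastigotes grown with compound for 44 hours at 28 °C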
Of the large screens only hits and unclear results are named; the others gave an inactive call.

CCc1ccc2c(c1)C1(C(=O)N2)N2CCCC2C(C(=O)c2ccc3ccccc3c2)C12C(=O)Nc1ccccc12 (centres undefined)	HSF1 activator 65, Lmaj promast 79
COc1ccccc1-n1c(SCC(=O)NC2CCS(=O)(=O)C2)nc2cc([N+](=O)[O-])ccc21 (centres undefined)	none
COc1ccc(-c2cc(C(=O)N3CCC3)c3ccccc3n2)cc1OC	none (no result: Hsp70 activator, Lmaj promast)
COc1cccc(/C=N/NC(=O)c2cccs2)c1	HSF1 activator 63 (no result: Hsp70 activator, Lmaj promast)
Cc1cccc(NC(=O)CN2CCN(C(=O)C3CCCO3)CC2)c1C (centres undefined)	none (no result: Hsp70 activator, Lmaj promast)
COc1ccc(C2CC(=O)c3c(C)nc(N4CCN(Cc5ccccc5)CC4)nc3C2)cc1OC (centres undefined)	T cruzi repl 55
CCOC(=O)c1cnc(Nc2nc3ccccc3o2)nc1CSC(=S)N(CC)CC	T cruzi repl 61.2, Lmaj promast 100.2
CC(Sc1nc(N)cc(=O)[nH]1)C(=O)Nc1nc2c(s1)CCCC2 (centres undefined)	none (no result: Hsp70 activator, Lmaj promast)
CC(C)(C)OC(=O)N[C@@H](Cc1ccccc1)c1nnc(SCC(=O)c2ccc(Cl)cc2)o1	HSF1 activator 55.0
CC(C)c1cc(C(C)C)c(S(=O)(=O)NNC(=O)c2ccncc2)c(C(C)C)c1	none
CCn1c2ccccc2c2cc(NC(=O)c3cc(OC)c(OC)c(OC)c3)ccc21	T cruzi repl 57
c1ccc2c(c1)ncn2CCCCOc1ccc2c(c1)CCC2	Lmaj promast 56
COc1ccc(OC)c(S(=O)(=O)NCC(c2cccs2)N2CCc3ccccc3C2)c1 (centres undefined)	none (no result: Hsp70 activator, Lmaj promast)
O=C1c2cccc3cc([N+](=O)[O-])cc(c23)C(=O)N1c1nncs1	none (no result: Hsp70 activator, Lmaj promast)
O=C(O)c1ccccc1C(=O)NC1Cc2ccccc2C1	none (no result: Hsp70 activator, Lmaj promast)
CCC1CCC(c2nnc(-c3ccc([N+](=O)[O-])cc3)o2)CC1 (centres undefined)	none
Cc1[nH]nc2c1C(C1CC=CCC1)C(C#N)=C(N)O2 (centres undefined)	Lmaj promast 100 (no result: HSF1 inhib, HSF1 activator, T cruzi repl)
S=c1sc2c(N3CCN(Cc4ccccc4)CC3)ncnc2n1-c1ccccc1	none
O=C1NC(=O)C(c2cn(-c3ccccc3)nc2-c2ccc(F)cc2)N1 (centres undefined)	none
Cc1ccc(Cl)cc1NC(=S)N(CCCN1CCOCC1)Cc1ccccn1	none
C/C(=N\NC(=O)NC1CCCCC1)c1ccco1	none
COc1ccc(C(=O)NC(C)CCc2ccccc2)c(O)c1 (centres undefined)	none (no result: Hsp70 activator, Lmaj promast)
Cc1ccc2c(CC(=O)Nc3sccc3C(N)=O)coc2c1	HSF1 activator 84
CCOC(=O)Cc1csc(NC(=O)NC2(C(F)(F)F)Oc3ccc(Cl)cc3O2)n1 (centres undefined)	Lmaj promast 53
CC(C)Cc1ccc(CN2CCCC(NC(=O)c3cnc4ccccn4c3=O)C2)cc1 (centres undefined)	T cruzi repl 55 (no result: Hsp70 activator, Lmaj promast)
CCCc1[nH]nc2c1C(c1cn[nH]c1-c1ccc(F)cc1)C(C#N)=C(N)O2 (centres undefined)	Lmaj promast 73
CN(C)CCOC(C1CCCCC1)C1CCCCC1	Lmaj promast 50
COC(=O)Nc1ccc(S(=O)(=O)N2CCCC(C(=O)N3CC(C)OC(C)C3)C2)cc1 (centres undefined)	none
Cc1c(OCC(=O)NC2CCN(Cc3ccccc3)CC2)ccc2c3c(c(=O)oc12)CCC3	none (no result: Hsp70 activator, Lmaj promast)
O=C(CCC(=O)Nc1ccccc1)NNC(=O)COc1ccccc1	none
CCOC(=O)c1c(NC(=O)CSc2nncs2)sc(C)c1-c1ccccc1	Lmaj promast 75
COc1ccc(/C=N/Nc2cc(C)nc3ccccc23)cc1	T cruzi repl 64 (no result: Hsp70 activator, Lmaj promast)
C/C(=N\NC(=S)NCc1ccccc1)c1ccccc1	none
CCC(C)NC(=O)Cc1ccc(-c2ccccc2)cc1 (centres undefined)	T cruzi repl 61.6
CCOC(=O)c1c(/N=C/N(C)C)sc(/C=N/Nc2ccccc2)c1-c1ccc(Cl)cc1	Lmaj promast 94
Cc1ccc(Nc2nc(CSc3nnc(-c4ccccc4)n3C)cs2)cc1	Lmaj promast 95
CCOc1ccc(S(=O)(=O)N(C)c2ccc(OCC(=O)NCC3CCCO3)cc2)cc1 (centres undefined)	none
Cc1cc(Cl)ccc1OCC(=O)Nc1ccncc1	HSF1 inhib -59 (no result: Hsp70 activator, Lmaj promast)
COc1ccccc1N1CCN(C2CCN(C(=O)c3ccc(F)cc3)CC2)CC1	none
Cc1onc(-c2c(Cl)cccc2Cl)c1C(=O)N1CCc2ccccc2C1	Lmaj promast 95.4
COc1cccc(CN(C)C(=O)CCNC(=O)c2ccc(Br)cc2)c1	none (no result: Hsp70 activator, Lmaj promast)
Cc1ccc(OCCCNC2CCCC2)cc1	none
CC(C)CC(=O)Nc1ccc(-c2nc3ccccc3c(=O)[nH]2)cc1	none
COc1ccc(CNC(=O)C2CCN(c3nc(-c4ccccc4)nc4c3CCC4)CC2)cc1	none (no result: Hsp70 activator, Lmaj promast)
COc1cc(/C=C2/C(=O)NN(c3ccc(Cl)cc3)C2=O)ccc1OC(=O)c1ccco1	Lmaj promast 52
COc1ccccc1CNC(=O)C(C)NS(=O)(=O)c1ccc(Br)cc1 (centres undefined)	HSF1 inhib -73
CCOC(=O)c1c(C)n(C)c2ccc(OC(=O)c3ccoc3)cc12	none (no result: HSF1 inhib, HSF1 activator)
COc1cc(-c2nc(C(=O)NC3CCN(Cc4ccccc4)CC3)cc3c2[nH]c2ccccc23)cc(OC)c1OC	T cruzi repl 77 (no result: Hsp70 activator, Lmaj promast)
CCCNC(=O)COc1ccc2c(=O)c(Oc3ccccc3F)coc2c1	HSF1 inhib -70
CCOC(=O)c1c(/N=C/C2=C(O)CC(C)(C)CC2=O)sc(C(C)=O)c1C	none
O=S(=O)(c1ccc(Cl)cc1)N1CCN(C2CCCCCC2)CC1	Lmaj promast 90
O=S(=O)(Cc1ccccc1)N1CCC(N2CCN(c3ccccc3)CC2)CC1	Lmaj promast 98
COc1ccc(-c2cc(=O)n(CCC#N)[nH]2)cc1	Lmaj promast 96.0
CCCN1CCC(NCc2cn(C)nc2-c2ccc(Oc3ccccc3)cc2)CC1	none (no result: Hsp70 activator, Lmaj promast)
COc1ccc(C)cc1S(=O)(=O)N1c2ccccc2CC1C (centres undefined)	Lmaj promast 100.1
Cn1c(SCC(=O)N2CCCc3ccccc32)nnc1-c1ccccc1	none
Cc1cccc(C)c1NC(=O)C(C)Sc1n[nH]c(-c2ccncc2)n1 (centres undefined)	none (no result: Hsp70 activator, Lmaj promast)
Cc1ccccc1-c1nn(-c2ccc(F)cc2F)cc1CNCCCN(C)C	Lmaj promast 100
CC[C@H](C)[C@H](NC(=O)OCc1ccccc1)C(=O)OCC(=O)Nc1ccc(N2CCOCC2)cc1	none (no result: Hsp70 activator, Lmaj promast)
CCOc1ccccc1CNC(=O)c1ccc(Sc2ccc(Cl)cc2)c(NC(C)=O)c1	Lmaj promast 85
COc1ccccc1C(=O)NNC(=S)NC(=O)c1cccs1	T cruzi repl inconclusive (no result: Hsp70 activator, Lmaj promast)
Cc1ccn2c(Nc3ccc4c(c3)OCO4)c(-c3ccccn3)nc2c1	Lmaj promast 100
CCCCNC(=O)CSc1nc2ccsc2c(=O)n1CCCC(=O)NCCc1ccc(S(N)(=O)=O)cc1	none
COCCn1nnnc1CN1CCC(NC(=O)c2ccc(Br)cc2)CC1	none
CC(C)c1ccc(O)c(NC(=S)NC(=O)CCc2ccccc2)c1	none
O=C(CSc1nc2ccccc2[nH]1)c1ccccc1F	HSF1 activator 57 (no result: Hsp70 activator, Lmaj promast)
O=C(O)C1C2C=CC(C2)C1C(=O)NCc1ccc(Cl)c(Cl)c1 (centres undefined)	Lmaj promast 52.9
COc1cccc(N2CC(C(=O)Nc3nnc(SCCN4CCOCC4)s3)CC2=O)c1 (centres undefined)	none (no result: Hsp70 activator, Lmaj promast)
Cc1cccc(NS(=O)(=O)c2ccc3nc(-c4ccccc4)[nH]c3c2)c1C	Lmaj promast 59
Cc1cc(C)cc(NC(=O)N2CCNC(=O)C2CC(=O)Nc2cc(Cl)ccc2Cl)c1 (centres undefined)	none (no result: Hsp70 activator, Lmaj promast)
CN1CCN(c2ccccc2NC(=O)c2ccc(-c3ccc(Br)cc3)o2)CC1	T cruzi repl 65 (no result: Hsp70 activator, Lmaj promast)
CCOc1ccccc1CN1CCN(Cc2[nH]c3ccccc3c2C)CC1CCO (centres undefined)	T cruzi repl 66
CC(C)C1CC(CCNCc2ccc3c(c2)OCO3)(c2ccccc2)CCO1 (centres undefined)	none (no result: Hsp70 activator, Lmaj promast)
COc1ccc(N2CCN(C(=O)C(Cc3ccccc3)n3cccc3)CC2)cc1 (centres undefined)	none
C=CCn1c(C)cc(C(=O)COc2ccc(S(=O)(=O)N3CCCC3)cc2[N+](=O)[O-])c1C	Lmaj promast 86
CCOc1ccccc1CN1CCN(Cc2ccc(C)o2)CC1CCO (centres undefined)	none
